The values below come from ChEMBL document CHEMBL1136958, “Design and optimization of renin inhibitors: Orally bioavailable alkyl amines” (Bioorg Med Chem Lett, 2009).

Structures are written as SMILES.

One series can be described thus: in vivo. The settings on record: rat, po.
A short description of series [1]: Terminal half life in dog. Type of series: ADME, organism-based, Canis lupus familiaris. The settings on record: in vivo, read-out: beta t1/2 (converted).
The species named for series [2] is Macaca fascicularis. Put plainly: Terminal half life in cynomolgus monkey. The settings on record: in vivo, read-out: beta t1/2 (converted).
The nature of series [3]: Oral bioavailability in rat at 10 mg/kg. Type of series: ADME, organism-based. To be noted: in vivo. In a few lines: (§1)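 Rats dosed with the fumarate salt at 10 mg/kg by oral route and 2 mg/kg intravenously. Plasma concentrations measured over time, and PK parameters derived from them.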
The nature of series [4]: Solubility in water. The format is physicochemical.
For series [5], the system named is Macaca fascicularis. The experiment in a line: Oral bioavailability in cynomolgus monkey. The settings on record: in vivo.
Series [6] can be described thus: AUC (infinity) in rat at 10 mg/kg, po and 2 mg/kg, iv. The format is ADME, organism-based. The settings on record: plasma. In short, it runs like this: as §1
The nature of series [7]: Oral bioavailability in dog. To be noted: in vivo. The format is ADME, organism-based, Canis lupus familiaris.
Series [8] can be described thus: Cmax in rat at 10 mg/kg, po and 2 mg/kg, iv. Type of series: ADME, organism-based. To be noted: in vivo. In short, it runs like this:
as §1

Series [9] deals with Voltage-gated inwardly rectifying potassium channel KCNH2 (Homo sapiens, UniProt Q12809). Put plainly: Inhibition of human ERG by patch clamp assay. Background: The patch-clamp technique gives a direct electrical read-out from membranes.
Chain of Voltage-gated inwardly rectifying potassium channel KCNH2 (Q12809 whole entry): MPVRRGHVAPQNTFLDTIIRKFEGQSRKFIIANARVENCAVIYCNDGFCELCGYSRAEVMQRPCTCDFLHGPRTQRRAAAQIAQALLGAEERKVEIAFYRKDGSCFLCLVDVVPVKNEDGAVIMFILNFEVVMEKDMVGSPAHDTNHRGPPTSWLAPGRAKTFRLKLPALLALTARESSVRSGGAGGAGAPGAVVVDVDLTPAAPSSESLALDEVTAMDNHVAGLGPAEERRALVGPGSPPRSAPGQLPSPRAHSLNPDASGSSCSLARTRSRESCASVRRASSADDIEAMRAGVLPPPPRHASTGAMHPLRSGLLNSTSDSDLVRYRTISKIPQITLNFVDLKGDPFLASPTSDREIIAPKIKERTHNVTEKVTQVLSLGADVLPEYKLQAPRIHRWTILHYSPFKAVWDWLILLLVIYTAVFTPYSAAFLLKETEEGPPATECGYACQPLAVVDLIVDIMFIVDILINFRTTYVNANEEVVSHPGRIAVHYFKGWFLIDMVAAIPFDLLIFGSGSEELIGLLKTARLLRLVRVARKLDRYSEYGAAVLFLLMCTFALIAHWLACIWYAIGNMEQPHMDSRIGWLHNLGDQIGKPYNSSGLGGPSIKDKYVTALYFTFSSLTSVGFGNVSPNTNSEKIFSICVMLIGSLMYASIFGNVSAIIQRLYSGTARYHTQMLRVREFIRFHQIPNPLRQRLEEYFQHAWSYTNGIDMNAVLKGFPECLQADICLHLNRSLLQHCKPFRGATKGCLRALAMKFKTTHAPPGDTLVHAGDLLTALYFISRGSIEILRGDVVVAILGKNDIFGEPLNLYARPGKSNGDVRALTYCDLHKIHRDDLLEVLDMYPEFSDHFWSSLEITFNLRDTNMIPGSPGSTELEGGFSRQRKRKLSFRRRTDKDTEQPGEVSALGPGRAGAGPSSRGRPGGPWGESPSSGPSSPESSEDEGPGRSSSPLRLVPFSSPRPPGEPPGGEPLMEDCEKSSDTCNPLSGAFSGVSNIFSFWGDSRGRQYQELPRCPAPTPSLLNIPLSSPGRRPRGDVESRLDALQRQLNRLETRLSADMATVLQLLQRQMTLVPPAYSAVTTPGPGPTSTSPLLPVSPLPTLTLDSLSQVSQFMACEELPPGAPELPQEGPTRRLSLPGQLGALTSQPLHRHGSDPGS
Series [10] can be described thus: Clearance in rat at 2 mg/kg, iv. Type of series: ADME, organism-based. More on the design: dose 2 mg/kg, route intravenous. To be noted: in vivo. In a few lines: as §1
Series [11] can be described thus: Tmax in rat at 10 mg/kg, po and 2 mg/kg, iv. To be noted: in vivo. Type of series: ADME, organism-based. In short, it runs like this: as §1

As to `COCCCOc1cc(C[C@@H](C[C@H](N)[C@@H](O)C[C@H](C(=O)NCC(C)(C)C(N)=O)C(C)C)C(C)C)ccc1OC`, the bioavailability (usually the share of a dose that reaches the circulation, judged against a reference dose that is usually intravenous) in “in vivo” worked out at 2.4%.
`CNC[C@H](CC1CCCCC1)NC(=O)N1CCC[C@@H]([C@@](O)(CCCCOC)c2cccc(Cl)c2)C1.O=C(O)/C=C/C(=O)O`: the half-life (in [1]; in the series listed under Macaca fascicularis [2]) was 16 h each time. In addition, the bioavailability in series [3] turned out to be 12.9%; with Macaca fascicularis [5] it was 17%; in series [7], 38%. Besides, the solubility (as a rule, the dissolved amount per volume that the medium holds) in series [4] was more than 1000 µg/mL. Further, the area under the curve AUC(0-inf) – broadly, the area under the concentration-time curve extrapolated to infinity – in series [6] came out at 530 ng·h/mL. Further, the peak concentration (Cmax) – broadly, the peak of the concentration-time curve – in series [8] was 73 ng/mL. Further, the half-inhibitory concentration (IC50) (as a rule, the concentration that gives 50% inhibition) in [9] is more than 30 µM. Besides, the clearance (as a rule, the volume of plasma or blood freed of the substance per unit of time) in series [10] came out at 33 mL/min/kg. Moreover, the time of peak concentration (Tmax) (usually the time at which the peak concentration occurs) in series [11] amounted to 3.3 h.
